Test system: Fibroblast
Assay: Multiplex assay against human fibroblast
Assay type: toxicity, cell-based
Summary of the method: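 Live cells were stained at seeding with Hoechst33342, BioTracker Green Microtubule Cytoskeleton Dye, MitoTracker Red and Annexin V Alexa Fluor 680, then imaged on a CQ1 microscope at 37°C and 5% CO2 after compound addition. CellPathfinder machine-learning gating split cells into Hoechst high-intensity objects or normal cells. Normal cells were split into healthy, pyknosed or fragmented nuclei, and pyknosed cells into mitotic or apoptotic. Tubulin, mitochondrial-mass and membrane-permeability phenotypes are per cents of healthy-nucleus cells.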

[1] = 12 h, 1 µM, compound concentration 1 uM, replicate 1
[2] = 12 h, 1 µM, compound concentration 1 uM, replicate 2
[3] = 12 h, 10 µM, compound concentration 10 uM, replicate 1
[4] = 12 h, 10 µM, compound concentration 10 uM, replicate 2
[5] = 24 h, 1 µM, compound concentration 1 uM, replicate 1
[6] = 24 h, 1 µM, compound concentration 1 uM, replicate 2
[7] = 24 h, 10 µM, compound concentration 10 uM, replicate 1

In the case of `CCn1c(-c2nonc2N)nc2cnc(Oc3cccc(NC(=O)c4ccc(OCCN5CCOCC5)cc4)c3)cc21` [GSK-269962A], the “Population Apoptotic (%)” value [1] is reported as 50%, the “Population Fragmented Nuclei (%)” value [1] is reported as 29% and the “Population Healthy Nuclei (%)” value [1] is reported as 36%. The “Population Hoechst High Intensity Objects (%)” value [1] was 12%, the “Population Membrane Permeable-Phenotype (%)” value [1] was 22% and the “Population Mitochondria Different-Phenotype (%)” value [1] was 2%. For the same molecule, the “Population Mitotic Cells (%)” value [1] was 50%, the “Population Normal (%)” value [1] was 87% and the “Population Pyknosed Nuclei (%)” value [1] was 33%. For the same molecule, the “Population Tubulin-Different-Phenotype (%)” value [1] was 46%, the “Total Cell Count” value [1] was 141 and the “Population Apoptotic (%)” value [2] was 20%. The “Population Fragmented Nuclei (%)” value [2] was 20%, the “Population Healthy Nuclei (%)” value [2] was 72% and the “Population Hoechst High Intensity Objects (%)” value [2] was 2%. For the same molecule, the “Population Membrane Permeable-Phenotype (%)” value [2] was 14%, the “Population Mitochondria Different-Phenotype (%)” value [2] was 16% and the “Population Mitotic Cells (%)” value [2] was 80%. For the same molecule, the “Population Normal (%)” value [2] was 97%, the “Population Pyknosed Nuclei (%)” value [2] was 7% and the “Population Tubulin-Different-Phenotype (%)” value [2] was 14%. For the same molecule, the “Total Cell Count” value [2] was 45, the “Population Apoptotic (%)” value [3] was 55% and the “Population Fragmented Nuclei (%)” value [3] was 40%. The “Population Healthy Nuclei (%)” value [3] was 28%, the “Population Hoechst High Intensity Objects (%)” value [3] was 12% and the “Population Membrane Permeable-Phenotype (%)” value [3] was 21%. For the same molecule, the “Population Mitochondria Different-Phenotype (%)” value [3] was 47%, the “Population Mitotic Cells (%)” value [3] was 44% and the “Population Normal (%)” value [3] was 87%. For the same molecule, the “Population Pyknosed Nuclei (%)” value [3] was 30%, the “Population Tubulin-Different-Phenotype (%)” value [3] was 83% and the “Total Cell Count” value [3] was 216. For the same molecule, the “Population Apoptotic (%)” value [4] was 31%, the “Population Fragmented Nuclei (%)” value [4] was 20% and the “Population Healthy Nuclei (%)” value [4] was 57%. For the same molecule, the “Population Hoechst High Intensity Objects (%)” value [4] was 7%, the “Population Membrane Permeable-Phenotype (%)” value [4] was 45% and the “Population Mitochondria Different-Phenotype (%)” value [4] was 97%. The “Population Mitotic Cells (%)” value [4] was 68%, the “Population Normal (%)” value [4] was 92% and the “Population Pyknosed Nuclei (%)” value [4] was 22%. For the same molecule, the “Population Tubulin-Different-Phenotype (%)” value [4] was 100%, the “Total Cell Count” value [4] was 71 and the “Population Apoptotic (%)” value [5] was 47%. For the same molecule, the “Population Fragmented Nuclei (%)” value [5] was 21%, the “Population Healthy Nuclei (%)” value [5] was 47% and the “Population Hoechst High Intensity Objects (%)” value [5] was 14%. The “Population Membrane Permeable-Phenotype (%)” value [5] was 19%, the “Population Mitochondria Different-Phenotype (%)” value [5] was 9% and the “Population Mitotic Cells (%)” value [5] was 52%. The “Population Normal (%)” value [5] was 85%, the “Population Pyknosed Nuclei (%)” value [5] was 31% and the “Population Tubulin-Different-Phenotype (%)” value [5] was 41%. The “Total Cell Count” value [5] was 126, the “Population Apoptotic (%)” value [6] was 75% and the “Population Fragmented Nuclei (%)” value [6] was 11%. For the same molecule, the “Population Healthy Nuclei (%)” value [6] was 77%, the “Population Hoechst High Intensity Objects (%)” value [6] was 2% and the “Population Membrane Permeable-Phenotype (%)” value [6] was 1%. The “Population Mitochondria Different-Phenotype (%)” value [6] was 10%, the “Population Mitotic Cells (%)” value [6] was 25% and the “Population Normal (%)” value [6] was 97%. The “Population Pyknosed Nuclei (%)” value [6] was 11%, the “Population Tubulin-Different-Phenotype (%)” value [6] was 14% and the “Total Cell Count” value [6] was 59. The “Population Apoptotic (%)” value [7] was 57%, the “Population Fragmented Nuclei (%)” value [7] was 37% and the “Population Healthy Nuclei (%)” value [7] was 42%. The “Population Hoechst High Intensity Objects (%)” value [7] was 12%.

— ChEMBL document CHEMBL4689842, “EUbOPEN Chemogenomics Library wave 1” (2021)
